# Sampled rows, rich in hits. Any-hit rate of the full collection: about 3.7%.
# OX1R antag-1: antagonists of human orexin 1 receptor (OX1R) | inhibition, % at 6.6 µM | hit rate 1.8% among 330,000 | AID 485270, 2010 | Orexin/Hypocretin receptor type 1 (Homo sapiens), O43613 | OX1R-expressing cells, FRET antagonist read-out; in the data active means inhibition mostly above about 38%, no sharp cut-off; inactive means mostly below about 40%;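 further: 0% = agonist challenge alone and 100% = reference antagonist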
# Target sequence (O43613 whole entry, looked up): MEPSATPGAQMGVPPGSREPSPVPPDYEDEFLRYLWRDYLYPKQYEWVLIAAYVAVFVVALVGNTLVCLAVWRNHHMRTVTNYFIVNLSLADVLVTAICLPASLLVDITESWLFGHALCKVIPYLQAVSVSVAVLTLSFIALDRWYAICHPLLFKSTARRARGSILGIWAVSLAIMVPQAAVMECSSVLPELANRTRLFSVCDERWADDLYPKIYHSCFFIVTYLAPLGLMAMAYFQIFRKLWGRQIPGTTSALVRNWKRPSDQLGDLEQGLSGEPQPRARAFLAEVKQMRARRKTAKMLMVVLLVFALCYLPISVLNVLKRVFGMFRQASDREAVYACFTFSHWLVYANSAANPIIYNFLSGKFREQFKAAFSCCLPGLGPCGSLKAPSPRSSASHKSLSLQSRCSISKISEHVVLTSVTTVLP
# PGE2 EP2 inh: human EP2 receptor antagonists, primary screen, TR-FRET cAMP, C6 glioma cells; Prostaglandin E2 receptor EP2 subtype (Homo sapiens), P43116; C6 glioma cells expressing human EP2; cells stimulated with saturating PGE2; inhibition, % at 25 µM; hit rate 0.52% among 260,000; AID 1422, 2008;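 active means percent inhibition above 40 after rounding to a whole number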;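 further: rat C6 glioma host cells with rolipram phosphodiesterase inhibitor present; the protocol text gives 20 µM as final concentration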
# CHO parental Ca: ATP-evoked calcium signal inhibitors, parental CHO, primary screen, counter-screen for OX1R antagonist project, cell-based, fluorescence, Fluo-8 calcium dye | hit rate 0.63% among 330,000 | inhibition, % at 5.6 µM | parental CHO-K1, ATP-induced calcium, Fluo-8 fluorescence;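 active means inhibition above that plate's mean sample inhibition plus 3 SD, cut at about 26% in these data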;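 further: 0% = ATP-challenged DMSO wells and 100% = DMSO wells without ATP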
#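 Material – parental CHO cells · Reagent – ATP stimulus · Compound – single nominal dose of 5.6 µM per compound · Detection – Fluo-8 fluorescence · Read-out basis – percent inhibition of calcium signal · Controls – ATP-challenged DMSO wells low, unchallenged DMSO wells high · Repeats – no replicates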
# EP2 mod: EP2 receptor modulators, cAMP readout, primary screen, cell-based, HTRF cAMP, PGE2 stimulation; Prostaglandin E2 receptor EP2 subtype (Homo sapiens), P43116; EP2-expressing cells, cAMP HTRF FRET, PGE2 co-stimulation; induction, % at 25 µM; hit rate 0.83% among 260,000; AID 940, 2007;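 active means compounds whose cAMP rise, as percent of the full-agonist control response, exceeds 60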;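 further: rat C6 glioma line stably carrying human EP2 under a CMV promoter; the protocol text gives 20 µM as final concentration; 100% = response of wells given 1 µM PGE2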
# OX1R antag-2: OX1R (HCRTR1) antagonists, primary screen, fluorescence, CHO/OX1R cells, Fluo-8 calcium, orexin A. Orexin/Hypocretin receptor type 1 (Homo sapiens), O43613. Fluo-8 calcium fluorescence. inhibition, % at 5 µM. hit rate 0.43% among 330,000. AID 434989, 2010;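 active means inhibition above its plate's threshold, mean inhibition of all tested compounds on the plate plus 3 SD, cut at about 37% in these data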;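 further: 0% = orexin A challenge wells and 100% = SB-334867-A antagonist wells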
# GPR7 antag: GPR7 receptor antagonists, primary screen, cell-based, fluorescence, single concentration | Neuropeptides B/W receptor type 1 (Homo sapiens), P48145 | GPR7-expressing cells, fluorescence antagonist assay | hit rate 1.1% among 290,000 | inhibition, % at 4.4 µM | AID 1861, 2009; in the data active means inhibition above about 16%, passing the limit was not always enough;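 further: cells stimulated with the agonist NPW; 0% = agonist with vehicle and 100% = vehicle without agonist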
# GPR7 antag conf: GPR7 receptor antagonists, confirmation, cell-based, fluorescence, single concentration | shares compounds with GPR7 antag | GPR7-expressing cells, calcium fluorescence antagonist mode | inhibition, % at 4.4 µM | hit rate 52% among 2,400; in the data active means inhibition above about 24%;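 further: stimulated with the GPR7 agonist NPW; 0% = agonist plus vehicle and 100% = vehicle alone without agonist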
# MCHR1 antag: MCHR1 antagonists in cells, counter-screen for GPR7 antagonist project, cell-based, fluorescence, human. AID 2148, 2009. inhibition, % at 4.4 µM. MCHR1-expressing cells, fluorescence antagonist assay. shares compounds with GPR7 antag. hit rate 62% among 2,400; in the data active means inhibition above about 22%;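 further: 0% = vehicle with agonist and 100% = vehicle without agonist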
# * marks the source's active call; other numbers are inactive results; . = not tested or not shown.
SMILES,OX1R antag-1,PGE2 EP2 inh,CHO parental Ca,EP2 mod,OX1R antag-2,GPR7 antag,GPR7 antag conf,MCHR1 antag
CC(C)C(=O)Nc1ccc(NC(=O)c2ccco2)cn1,9,8,-1,-11,2,-1,.,.
COc1ccccc1COC(=O)N/C=C/c1ccco1,11,8,-13,-26,-8,4,.,.
Fc1ccccc1Cc1noc(CN2CCN(c3ccc(Cl)cn3)CC2)n1,22,6,5,-17,-25,21*,13,26*
CC(C)(C)C(=O)NC(=S)NNC(=O)c1ccc(Cl)cc1Cl,0,14,52*,-73,63*,32*,40*,37*
COc1ccc2c3c(cccc13)C(=O)CC2,.,.,.,.,.,34*,-23,33*
Cc1ccccc1CC1(CO)CCCN(C(=O)c2cc(Cl)ccc2F)C1 (stereo unspecified),15,10,-16,-27,-8,.,.,7
Cc1ccc(-c2cc(C(=O)N/N=C/c3c[nH]c4ccccc34)[nH]n2)cc1,.,58*,.,-78,.,34*,18,35*
COc1ccc(Cl)cc1NC(=O)CSc1nc(C)nc2sc(C)c(C)c12,.,13,.,55,.,.,.,.
O=C(Nc1cccc(O)c1)C1CC(c2ccccc2Cl)=NO1 (stereo unspecified),.,11,.,-61,.,.,.,.
O=C(NCCc1ccccc1)c1cc(S(=O)(=O)N2CCCC2)ccc1F,14,.,-20,.,-6,26*,11,-4
Cc1ccc(NC(=O)CSc2nnc(-c3ccncc3)n2C)cc1C,14,7,-6,31,-4,83*,-7,1
Cc1ccc(CNC(=O)C2CCN(S(=O)(=O)N3CC(C)CC(C)C3)CC2)cc1 (stereo unspecified),-4,.,-18,.,-8,-4,.,.
CC1=NN(c2ccccc2)C(=O)/C1=C\c1c(C)[nH]n(-c2ccccc2)c1=O,5,6,-4,-18,-3,-7,.,.
Cc1ccc(C2NC(=NCc3ccccc3)Nc3nc(C)cc(=O)n32)cc1 (stereo unspecified),6,9,-9,-8,-25,26*,0,11
Fc1ccc(Cn2nnnc2C(c2ccc(Cl)cc2)N2CCSCC2)cc1 (stereo unspecified),14,5,2,35,-23,34*,40*,27*
COc1ccc(-c2nnc(SCC(=O)N3c4ccccc4Sc4ccccc43)o2)cc1,7,3,-17,-2,-13,-6,.,.
O=c1c2cccnc2[nH]c(=S)n1Cc1ccccc1,3,12,-3,15,9,-6,.,.
O=C(NCC1CC1(Cl)Cl)Nc1ccc(Cl)c(Cl)c1 (stereo unspecified),39,.,33*,.,2,33*,13,58*
O=C1CC(SC(=Nc2ccccc2)Nc2ccccc2)C(=O)N1c1ccc(Cl)c(Cl)c1 (stereo unspecified),3,10,-1,-8,-12,-4,.,.
S=C(NCCN(C1CCCCC1)C1CCCC1)Nc1cccc(Cl)c1,12,.,0,.,-5,55*,60*,69*
COc1ccc(C)cc1NC(=O)c1nnn(Cc2cc(C)ccc2C)c1N,10,6,-10,-24,-5,-13,.,.
Cc1ccc(-c2cc(C(=O)N3CCN(c4ccc(O)cc4)CC3)c3ccccc3n2)cc1,-4,.,-15,.,-11,.,.,.
N#Cc1cc2c(nc1SCc1ccccc1)CCCC2,7,27,-11,23,-15,-15,.,.

# Compound activity deposited in PubChem BioAssay by several laboratories.
